These results are taken from ChEMBL document CHEMBL4673268, “The optimization of a novel selective antagonist for human M muscarinic acetylcholine receptor” (Bioorg Med Chem Lett, 2020).

One may read the pKi as the negative decadic logarithm of the Ki, by convention in mol/L. Usually pIC50 stands for the IC50 on a negative log10 scale, so that one unit is a factor of ten.

Test [1] deals with T1, Muscarinic acetylcholine receptor M2 (Homo sapiens) (UniProt P08172).
T1 sequence (whole entry): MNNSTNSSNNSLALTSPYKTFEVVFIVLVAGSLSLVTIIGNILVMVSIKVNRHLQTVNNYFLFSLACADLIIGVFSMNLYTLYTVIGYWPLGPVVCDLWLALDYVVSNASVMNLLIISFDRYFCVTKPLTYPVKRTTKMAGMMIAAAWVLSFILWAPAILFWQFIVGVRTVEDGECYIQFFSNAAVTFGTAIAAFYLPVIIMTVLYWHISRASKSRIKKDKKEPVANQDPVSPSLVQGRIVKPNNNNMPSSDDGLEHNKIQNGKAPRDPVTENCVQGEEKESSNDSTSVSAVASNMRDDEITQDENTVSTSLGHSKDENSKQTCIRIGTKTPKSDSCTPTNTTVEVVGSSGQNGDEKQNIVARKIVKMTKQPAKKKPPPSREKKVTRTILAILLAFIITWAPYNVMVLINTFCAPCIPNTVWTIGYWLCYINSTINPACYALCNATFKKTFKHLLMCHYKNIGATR
As to the kind of experiment: Antagonist activity at muscarinic M2 receptor (unknown origin) at 100 uM by acetylcholine titration assay. To be noted: filed as antagonist. The gist of the method:
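Acetylcholine titration curves were run in a radioligand binding format, without and with test ligand at 100 μM. A rightward shift of the ACh curve was taken to indicate negative allosteric modulation, and no shift to indicate orthosteric antagonism.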

Test [2] has as its target T2, Muscarinic acetylcholine receptor M2 (Homo sapiens, UniProt P08172).
T2 sequence (P08172 whole entry): T1 sequence (whole entry)
Kind of test: Displacement of [3H]-NMS from muscarinic M2 receptor (unknown origin) expressed in CHO-K1 cell membranes assessed as inhibition constant by radioligand competition analysis. Also on record: species or system Cell membrane.

Test [3] deals with Muscarinic acetylcholine receptor M3 (Homo sapiens, UniProt P20309). Kind of test: Displacement of [3H]-NMS from muscarinic M3 receptor (unknown origin) expressed in CHO-K1 cell membranes assessed as inhibition constant by radioligand competition analysis. The arrangement: species or system Cell membrane. The gist of the method:
(§1)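 Inhibition constants came from radioligand competition binding. Acetylcholine and atropine were included as positive controls for competitive binding. Values are given as mean ± SEM.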
In general terms: Displacement assays read how much labelled ligand stays bound in the presence of the test substance.

Test [4] concerns the target T3, Muscarinic acetylcholine receptor M4 (Homo sapiens, UniProt P08173).
T3 sequence (P08173 whole entry): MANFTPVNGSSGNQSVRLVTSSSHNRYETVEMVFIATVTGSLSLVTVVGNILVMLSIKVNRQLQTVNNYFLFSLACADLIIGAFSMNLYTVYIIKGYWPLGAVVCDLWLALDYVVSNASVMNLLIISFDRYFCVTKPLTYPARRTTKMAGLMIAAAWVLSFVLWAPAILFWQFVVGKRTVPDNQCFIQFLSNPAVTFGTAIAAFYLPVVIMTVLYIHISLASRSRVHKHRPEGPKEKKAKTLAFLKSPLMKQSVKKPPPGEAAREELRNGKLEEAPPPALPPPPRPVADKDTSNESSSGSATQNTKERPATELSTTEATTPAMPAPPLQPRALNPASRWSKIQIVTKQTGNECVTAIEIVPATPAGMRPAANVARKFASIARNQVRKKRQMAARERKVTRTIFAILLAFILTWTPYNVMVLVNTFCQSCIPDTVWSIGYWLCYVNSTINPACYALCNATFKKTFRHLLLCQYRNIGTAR
As to the kind of experiment: Displacement of [3H]-NMS from muscarinic M4 receptor (unknown origin) expressed in CHO-K1 cell membranes assessed as inhibition constant by radioligand competition analysis. Also on record: species or system Cell membrane. In a few lines:
as §1

Test [5] addresses T4, Muscarinic acetylcholine receptor M1 (Homo sapiens, UniProt P11229).
T4 sequence (P11229 whole entry): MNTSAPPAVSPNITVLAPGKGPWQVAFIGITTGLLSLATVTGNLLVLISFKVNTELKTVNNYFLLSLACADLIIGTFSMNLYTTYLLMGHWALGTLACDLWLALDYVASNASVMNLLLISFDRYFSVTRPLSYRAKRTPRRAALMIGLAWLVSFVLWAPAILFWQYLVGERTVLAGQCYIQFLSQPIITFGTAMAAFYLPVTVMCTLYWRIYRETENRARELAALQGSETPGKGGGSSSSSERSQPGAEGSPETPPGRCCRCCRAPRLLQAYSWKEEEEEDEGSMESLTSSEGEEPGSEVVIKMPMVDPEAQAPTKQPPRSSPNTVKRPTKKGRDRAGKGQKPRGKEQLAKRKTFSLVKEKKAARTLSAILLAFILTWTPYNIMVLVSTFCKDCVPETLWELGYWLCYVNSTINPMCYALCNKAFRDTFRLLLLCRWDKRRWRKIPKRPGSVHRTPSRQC
As to the kind of experiment: Displacement of [3H]-NMS from muscarinic M1 receptor (unknown origin) expressed in CHO-K1 cell membranes assessed as inhibition constant by radioligand competition analysis. The arrangement: species or system Cell membrane. The gist of the method: as §1

The target of test [6] is T2, Muscarinic acetylcholine receptor M2. Kind of test: Antagonist activity at human muscarinic M2 receptor expressed in CHO cells co-expressing Galpha15 assessed as inhibition of acetylcholine-induced calcium mobilization relative to acetylcholine. Type of test: functional, cell-based. A general note: Calcium assays in cells follow changes in intracellular calcium, usually with a dye or a luminescent sensor.

The target of test [7] is Muscarinic acetylcholine receptors; M1 & M2 (Homo sapiens) (UniProt P11229+P08172). As to the kind of experiment: Selectivity for human muscarinic M2 receptor over muscarinic M1 receptor (unknown origin). Type of test: protein assay.
Test [8] addresses Muscarinic acetylcholine receptor M2 and M4 (Homo sapiens) (UniProt P08173+P08172). Kind of test: Selectivity for human muscarinic M2 receptor over muscarinic M4 receptor (unknown origin). It counts as protein assay.
Test [9] has as its target Muscarinic acetylcholine receptors; M2 & M3 (Homo sapiens) (UniProt P20309+P08172). Kind of test: Selectivity for human muscarinic M2 receptor over muscarinic M3 receptor (unknown origin). It counts as protein assay.

pIC50, pKi: −log10 of the molar value. Calls of active or inactive are those of the source. The calls are words filed in the database; no cut-off is given here.

Muscarinic acetylcholine receptor M3, sequence (P20309 whole entry): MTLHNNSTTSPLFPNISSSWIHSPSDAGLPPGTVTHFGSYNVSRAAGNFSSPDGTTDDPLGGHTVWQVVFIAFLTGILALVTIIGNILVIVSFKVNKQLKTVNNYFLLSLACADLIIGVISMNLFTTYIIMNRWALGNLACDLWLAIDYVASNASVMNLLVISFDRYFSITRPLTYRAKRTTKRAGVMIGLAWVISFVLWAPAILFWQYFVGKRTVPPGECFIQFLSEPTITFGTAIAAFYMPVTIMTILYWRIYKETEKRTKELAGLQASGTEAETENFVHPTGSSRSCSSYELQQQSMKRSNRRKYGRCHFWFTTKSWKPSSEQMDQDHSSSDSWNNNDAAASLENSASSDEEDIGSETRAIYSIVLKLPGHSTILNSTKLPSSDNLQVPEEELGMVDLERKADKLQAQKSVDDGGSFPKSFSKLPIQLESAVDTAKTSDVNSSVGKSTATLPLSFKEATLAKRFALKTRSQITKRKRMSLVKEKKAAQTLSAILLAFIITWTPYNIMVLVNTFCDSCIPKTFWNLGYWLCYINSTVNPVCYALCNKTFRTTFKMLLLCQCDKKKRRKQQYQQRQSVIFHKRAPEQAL
Muscarinic acetylcholine receptors; M2 & M3 (Homo sapiens), sequence (P20309 whole entry, looked up, one chain of several): as the sequence (P20309 whole entry) above

Take `CC1Cc2ccccc2N1CC(=O)N1CCCC1` (stereo not given): the outcome in test [1] was Active. For the same compound, the pKi is 4.67 in [2], 4.10 in test [3], 4.13 in [4] and 4.00 in test [5]. Also, the pIC50 in [6] was under 4.00.
As to `CC1Cc2ccccc2N1CC(=O)N1CCCCC1` (stereo not given), the result in test [1] was Active. In addition, the pKi in test [2], in [3] and in [4] was under 4.00 throughout. The pIC50 in test [6] was under 4.00.
Take `O=C(CCN1CCCc2ccccc21)N1CCC[C@H]1CO`: the pKi in [2] is 5.29; in [3], 4.36; in [4] it was 4.89; in test [5] it was 4.85. Further, in [6], the pIC50 was 4.76.
In the same order, the values of `Cc1ccc2c(c1)CCCN2CC(=O)N1CCCCC1` are 4.73, 4.18, 4.67, 4.75 and 4.61.
Regarding `O=C(CCN1CCCc2ccccc21)Nc1cccc2cccnc12`, the Ratio in test [7] is 8; in test [8] it was 30; in test [9], over 250. In addition, the outcome in test [1] was Active. Also, the negative logarithm of the Ki (pKi) in test [2] was 6.21; in test [3], under 4.00; in test [4] it was 4.74; in test [5], 5.31. Besides, the pIC50 in test [6] is 6.32.
As for `Cn1ccc(NC(=O)CCN2CCCc3ccccc32)n1`, the pKi in [2] is 5.48; in [3], 4.59; in test [4], 5.06; in test [5], 5.12. Besides, in [6], the pIC50 is 6.01.
As for `CC1CCCCN1C(=O)CCN1CCCc2ccccc21` (stereo not given), the pKi is 5.49 in test [2], 5.07 in test [3], 5.28 in test [4] and 5.20 in [5]. The pIC50 in [6] is 5.50.
In the same order, the values of `O=C(CCN1CCCc2ccccc21)N1CCC(O)C1` (stereo not given) are 4.78, under 4.00, 4.30, 4.29 and 4.15.
Consider `COC1CN(C(=O)CCN2CCCc3ccccc32)C1`, for which the pKi is 5.45 in test [2], 4.49 in [3], 4.80 in [4] and 4.76 in test [5]. Moreover, the pIC50 in [6] was 4.69.
In the same order, the values of `O=C(CCN1CCCc2ccccc21)Nc1ccc(Cl)cc1` are 5.48, 4.97, 4.97, 5.25 and 5.85.
